# Bioassay records deposited in PubChem BioAssay by several laboratories.
# Fibroblast inh = antiproliferative effect on LL 47 fibroblasts – human, LL 47 cells, CellTiter-Glo luminescence, primary screen; LL 47 human lung fibroblast viability, ATP luminescence; hits give low values; viability, % at 10 µM; 1.1% of 85,000 active;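 active = viability at or below 50% in the single dose screen; inactive = viability above 50%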;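 also: compound exposure lasted 72 h before the ATP readout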
#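 Material: human LL 47 lung fibroblast cells; quantity: 1,150 cells/well; medium: IMEM plus 15% FBS; doses: 0.1% DMSO in all compound wells; timing: overnight attachment after seeding, then 72 h compound exposure at 37 °C; detection: CellTiter-Glo luminescence; measure: % viability of median cell-only signal; controls: cell-only wells, no compound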
# PTK2B oligo ant = antagonists of Pyk2 self-association, primary screen, Q293 cells, FERM NanoBiT luminescence, HTS; Protein-tyrosine kinase 2-beta (Homo sapiens), Q14289; hits give low values; z-score (the deposit names both 25 µM and 10 µM); 0.83% of 99,000 active; AID 1347419, 2020;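 active = Z-score of -3 or lower, scaled per plate to the spread of control and sample wells; inactive = z-score above -3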;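 also: negative z-score means lost luminescence so less FERM oligomerization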
# Target sequence (Q14289 whole entry, looked up): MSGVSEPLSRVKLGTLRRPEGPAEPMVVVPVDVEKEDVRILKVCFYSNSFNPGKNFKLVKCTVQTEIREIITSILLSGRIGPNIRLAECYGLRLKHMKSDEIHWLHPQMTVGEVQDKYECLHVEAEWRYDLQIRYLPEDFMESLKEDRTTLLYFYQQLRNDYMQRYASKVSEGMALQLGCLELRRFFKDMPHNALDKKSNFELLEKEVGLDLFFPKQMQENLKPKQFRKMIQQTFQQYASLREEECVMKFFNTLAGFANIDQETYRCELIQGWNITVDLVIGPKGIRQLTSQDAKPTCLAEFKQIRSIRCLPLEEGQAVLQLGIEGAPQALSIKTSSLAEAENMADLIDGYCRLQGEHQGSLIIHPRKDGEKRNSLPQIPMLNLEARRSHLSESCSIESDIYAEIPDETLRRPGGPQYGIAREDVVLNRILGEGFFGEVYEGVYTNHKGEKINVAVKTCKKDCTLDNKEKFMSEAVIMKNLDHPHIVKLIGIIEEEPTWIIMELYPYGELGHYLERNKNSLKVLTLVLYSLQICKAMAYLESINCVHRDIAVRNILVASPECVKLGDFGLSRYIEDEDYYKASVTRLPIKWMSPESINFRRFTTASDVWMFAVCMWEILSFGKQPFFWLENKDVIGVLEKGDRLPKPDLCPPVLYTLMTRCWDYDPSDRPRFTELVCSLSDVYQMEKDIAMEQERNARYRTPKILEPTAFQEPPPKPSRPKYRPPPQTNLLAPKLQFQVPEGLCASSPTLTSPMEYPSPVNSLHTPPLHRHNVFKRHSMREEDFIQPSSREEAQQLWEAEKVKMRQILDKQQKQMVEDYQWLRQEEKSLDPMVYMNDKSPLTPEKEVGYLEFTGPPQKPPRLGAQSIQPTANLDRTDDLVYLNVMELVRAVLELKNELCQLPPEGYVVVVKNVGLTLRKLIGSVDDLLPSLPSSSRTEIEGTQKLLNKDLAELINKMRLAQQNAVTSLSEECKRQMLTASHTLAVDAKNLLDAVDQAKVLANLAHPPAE
# cytoskel mod = modifiers of F-actin cytoskeleton organization, primary screen, imaging, HUVEC, phalloidin staining, high-content imaging; HUVEC TNFa F-actin phalloidin imaging; 0.18% of 91,000 active; inhibition, % at 2 µM;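 active = inhibition above the batch mean plus 3 SD and confirmed as a hit by visual image inspection, cut at about 30% in these data, passing the limit was not always enough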
# H69AR inhibit = proliferation blockers of H69AR lung cancer cells, primary screen, cell-based, human, 86K library; H69AR lung tumor viability, ATP luminescence, 72 h; hits give low values; AID 598, 2007; viability, % at 10 µM; 6% of 85,000 active;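 active = viability at or below 40%; inactive = viability above 40%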;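 also: multidrug resistant small cell line overexpressing MRP-1 efflux transporter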
# Jurkat tox 60K = cytotoxicity toward Jurkat T cells, primary screen, cytotoxicity control, cell-based, Jurkat E6.1, 60K MLSMR library; Jurkat E6.1 viability, ATP luminescence, 48 h; AID 463, 2006; inhibition, % at 4 µM; 1.2% of 56,000 active;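 active = inhibition above the mean inhibition of all tested compounds plus 3 SD, cut at about 28% in these data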
# HUVEC inhibit = inhibitors of HUVEC proliferation, primary screen, cell-based, 384-well | CellTiter-Glo luminescence, 72 h; hits give low values | viability, % at 10 µM (by protocol) | 1.1% of 86,000 active;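 active = viability at or below 30%; inactive = viability above 30%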
# A number is an active result; n = inactive; x = no result given. Sampled rows, rich in hits. Any-hit rate of the full collection: about 6%.
SMILES,Fibroblast inh,PTK2B oligo ant,cytoskel mod,H69AR inhibit,Jurkat tox 60K,HUVEC inhibit
COc1ccc(N(CC(=O)Nc2ccc(C)c(C)c2)S(=O)(=O)c2c(C)n[nH]c2C)cc1,n,-3.3,n,n,n,n
CC1=C(SCCC#N)S/C(=C2\SC(C)=C(SCCC#N)S2)S1,n,n,n,26,n,19
CCOC(=O)N1CCC(N2C(=O)c3ccccc3C2Nc2cc(C(=O)OC)cc(C(=O)OC)c2)CC1 (centres undefined),n,x,n,n,n,n
COc1ccc2c(c1OC)C(=O)N1c3ccccc3C(=O)N(c3ccccc3F)C21 (centres undefined),n,n,x,3.7,x,n
CCCCCCn1c(N2CCN(c3ccccc3)CC2)nc2c1c(=O)n(C)c(=O)n2C,n,n,x,n,n,23
c1ccc(Oc2cccc(OCCCCSc3ncccn3)c2)cc1,n,-3.3,n,n,x,n
O=C(NC(NC(=S)Nc1ccc(Cl)cc1Cl)C(Cl)(Cl)Cl)c1cccc([N+](=O)[O-])c1 (centres undefined),x,n,n,x,x,x
O=C(CSc1n[nH]c(-c2ccccc2)n1)c1ccccc1,n,x,n,n,n,n
Cc1c(C=O)c2ccccc2n1CC(=O)N1CCc2ccccc2C1,n,n,n,n,x,n
CC(NC(=O)CN1C(=O)NC(Cc2ccccc2)(Cc2ccccc2)C1=O)C12CC3CC(CC(C3)C1)C2 (centres undefined),n,n,n,6.3,x,n
Cc1[nH]n(-c2ccc([N+](=O)[O-])cc2)c(=O)c1C=NCCN1CCN(C(=O)c2ccc(Br)cc2)CC1,n,n,x,40,x,n
CC1(C)CC(=O)c2cc(C(=O)O)c(=O)n(-c3ccccc3)c2C1,n,n,n,n,x,n
CCN=c1sc(C(=O)NCCc2ccccc2)cc(=O)n1CC,n,n,n,9.9,n,n
CC1(C)Cc2c(cnn2-c2ccccc2)-c2c1c1ccccc1n2CC(O)CBr (centres undefined),n,n,n,16,x,n
c1ccc(Nc2ncnc3sc4c(c23)CCC4)cc1,x,n,n,x,x,x
Cc1ccc(CNCc2cc3c(C(C)(C)C)nn(-c4ccccc4)c3[nH]c2=O)cc1,n,n,n,1.9,x,n
O=C(Nc1nnc(CCN2CCOCC2)s1)C1CCCCC1,n,n,n,n,n,n
Cc1ccc(-c2onc3ccc(C=O)cc23)cc1,n,n,n,33.4,x,n
CCOC(=O)c1nc(S(C)(=O)=O)ncc1Cl,n,n,n,1.6,100,n
N#CC1=C(N)N(c2ccccc2)C2=C(C(=O)CCC2)C1c1ccsc1 (centres undefined),n,n,x,26.8,n,n
c1coc(-c2nc3c4c5c(sc4ncn3n2)CCCC5)c1,n,n,n,n,n,n
CCOC(=O)Cc1csc(NC(=O)C(C)(C)CC)n1,x,n,n,x,x,x
c1nc(N2CCNCC2)c2sc3nc(N4CCOCC4)c4c(c3c2n1)CCC4,4.0,x,x,7.9,x,n
COc1cc(C(=O)Nc2cc(-c3ccccc3)[nH]n2)cc(OC)c1OC,n,n,x,25,n,n
Cc1nn2c(-c3ccccc3)nnc2c2ccccc12,n,n,n,39.1,n,n
SMILES,Fibroblast inh,PTK2B oligo ant,cytoskel mod,H69AR inhibit,Jurkat tox 60K,HUVEC inhibit
Cc1ccccc1NC(=O)CSC1=C(C#N)C(c2ccsc2)CC(=O)N1 (centres undefined),n,n,n,17,x,n
CCCN1C2CCCC1CC(NC(=O)c1cc(OC)c(OC)c(OC)c1)C2 (centres undefined),n,n,n,n,n,n
CCOC(=O)c1oc2ccc(S(=O)(=O)Nc3ccc4c(c3)n(C)c(=O)n4C)cc2c1C,n,n,n,n,44,n
CCn1c(=O)cc(SCC(=O)NCC2CCCO2)c2ccccc21 (centres undefined),n,n,n,n,n,n
Cc1ccc2nc(NCC(=O)O)nc(-c3ccccc3)c2c1,x,n,n,x,x,x
CC(C)(C)c1nn(-c2ccccc2)c2[nH]c(=O)c(CNCc3ccco3)cc12,n,n,n,7.8,n,n
CON(c1nc(Cl)nc(N(C)C)n1)S(=O)(=O)c1ccccc1Cl,n,n,x,21.5,x,n
O=C(Nc1ccccc1)c1cc(-c2ccccc2Cl)no1,x,n,n,x,x,x
O=C1/C(=C/c2ccccc2)Nc2ccccc21,x,n,n,x,x,x
CCOC(=O)N1CCN(CC(=O)Nc2ccc(C)c(Br)c2)CC1,n,n,n,n,x,n
c1ccc(CNc2ncnc3c2cnn3-c2ccccc2)cc1,n,n,n,26,85,n
FC(F)(F)COc1nc(OCC(F)(F)F)nc(N2CCN(c3ccccc3)CC2)n1,n,n,n,n,n,n
N#CC1=C(c2ccccc2)/C(=C/c2ccccc2)OC1=O,5.4,n,n,4.0,x,28
Cc1ccc2nc(NCCCO)nc(-c3ccccc3)c2c1,n,n,n,8.9,x,n
O=C(NCc1ccco1)C(c1cccs1)N(Cc1ccccc1)C(=O)Cn1nnc2ccccc21 (centres undefined),n,-3.28,n,x,n,n
CN1CCN(/C=N/c2c(C#N)cnn2Cc2ccccc2)CC1,n,n,n,n,n,n
COc1ccccc1-c1noc(-c2cccs2)n1,n,n,n,n,x,n
COC(=O)c1ccccc1NC(=O)Cn1cnc2c1c(=O)n(C)c(=O)n2C,n,x,x,n,n,n
CS(=O)(=O)N1CCC(C(=O)Nc2ccc(Br)cc2F)CC1,n,n,n,n,n,n
Cc1ccc(NC(=O)C2=C(O)CCn3c2nc2ccccc23)cc1,n,n,n,26,x,n
C=CCN1CCN(C(c2ccccc2)c2nnnn2CCC(C)C)CC1 (centres undefined),n,n,x,n,n,n
COc1ccc2[nH]c(=O)c(CN(CCCN(C)C)C(=O)Nc3ccc(F)cc3)cc2c1,n,n,n,n,n,n
O=C(Cc1nc(=O)c2ccccc2s1)Nc1ccccc1,x,n,n,x,x,x
O=C(NC1CCCCC1)N(CCN1CCOCC1)Cc1cc2cc3c(cc2[nH]c1=O)OCCO3,n,n,33,n,n,n
CS(=O)(=O)N(CC(=O)NCc1ccc2c(c1)OCO2)Cc1ccc(Cl)cc1,n,n,x,n,n,n
COc1ccccc1N=c1scc(-c2ccc3c(c2)NC(=O)CO3)n1CC1CCCO1 (centres undefined),n,n,x,n,n,n
COc1cc(C(=O)Nc2nc(OC)c(-c3ccccc3)c(OC)n2)cc(OC)c1OC,n,n,x,32,n,n
CCC(=O)OCCNc1cc(Sc2nc3ccccc3s2)c2nonc2c1[N+](=O)[O-],3.7,n,n,1.3,x,n
